Test results: ChEMBL document CHEMBL5705894, “SB1518, a novel macrocyclic pyrimidine-based JAK2 inhibitor for the treatment of myeloid and lymphoid malignancies” (Leukemia, 2011)
Active and inactive are the calls of the source. The calls are words filed in the database; no cut-off is given here.

Columns and labels:
[1] = system: Tyrosine-protein kinase JAK2 (Homo sapiens), O60674 [V617F]; details: HEL 92.1.7, dose 1000.0 nM, time 3.0 hrs
[2] = Toxicity in athymic BALB/c nude mouse xenografted with mouse Ba/F3 cells harboring JAK2 V617F mutant assessed as spleen weight at 150 mg/kg, po administered for 13 days relative to control; details: in vivo, 312 h
[3] = Toxicity in athymic BALB/c nude mouse xenografted with mouse Ba/F3 cells harboring JAK2 V617F mutant assessed as weight loss at 150 mg/kg, po administered for 12 days; assay type: organism-based, BaF3; details: in vivo, 288 h, time 12 day
Method in brief: (§1)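 Ba/F3-JAK2V617F cells (2 × 10^6 in serum-free medium) were injected into the tail vein of BALB/c nude mice. From day 4 after inoculation, mice got SB1518 by oral gavage (10 ml/kg) at 50 or 150 mg/kg once daily. Groups held 10 mice, and four naive mice gave baseline values.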

[4] = Toxicity in SCID Beige mouse xenografted with human SET2 cells assessed as leukopenia at 150 mg/kg, po administered for 18 days by ScilVET abc hematology analyzer method; assay type: organism-based; details: in vivo, 432 h, time 18 day
[5] = AUC (0 to infinity) in athymic BALB/c nude mouse xenografted with mouse BaF3 cells at 150 mg/kg, po administered for 24 hrs by HPLC analysis; assay type: ADME, organism-based; details: in vivo
[6] = Cytotoxicity against human Erythroid progenitor cells assessed as inhibition of colony growth formation; assay type: toxicity, cell-based, Erythroid progenitor cell
Method in brief: (§2)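 PBMCs from PV patients, 2–8 × 10^5 per plate, were plated in minimal methylcellulose medium with graded drug concentrations or DMSO, in triplicate. After 14 days, erythroid (BFU-E, CFU-E) and myeloid (CFU-M, CFU-GM) colonies were counted.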

[7] = Cytotoxicity against human Myeloid progenitor cells assessed as inhibition of colony growth formation; assay type: toxicity, cell-based, Myeloid progenitor cell
Method in brief: as §2

[8] = Toxicity in athymic BALB/c nude mouse xenografted with mouse Ba/F3 cells harboring JAK2 V617F mutant assessed as liver weight at 150 mg/kg, po administered for 12 days relative to control; assay type: organism-based, BaF3; details: in vivo, 288 h, time 12 day
Method in brief: as §1

[9] = Induction of apoptosis in human EPC cells derived from healthy volunteers assessed as activation of caspase-3/7 level incubated for 16 hrs; assay type: toxicity, cell-based
[10] = Toxicity in athymic BALB/c nude mouse xenografted with mouse Ba/F3 cells harboring JAK2 V617F mutant assessed as hematocrit count at 150 mg/kg, po administered for 12 days by ScilVET abc hematology analyzer method; assay type: organism-based, BaF3; details: in vivo, 288 h, time 12 day
Method in brief: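 BALB/c nude mice were injected in the tail vein with 2 × 10^6 Ba/F3-JAK2V617F cells in serum-free medium. Oral dosing at 50 or 150 mg/kg once daily began on day 4, with 10 mice per group and 4 naive baseline mice. Blood counts were taken on a hematology analyzer.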

[11] = Toxicity in athymic BALB/c nude mouse xenografted with mouse Ba/F3 cells harboring JAK2 V617F mutant assessed as platelet count at 150 mg/kg, po administered for 12 days by ScilVET abc hematology analyzer method; assay type: organism-based, BaF3; details: in vivo, 288 h, time 12 day
Method in brief: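 Engraftment model: BALB/c nude mice were given 2 × 10^6 Ba/F3-JAK2V617F cells i.v. by tail vein. Once-daily oral gavage (10 ml/kg) of 50 or 150 mg/kg began on day 4 after inoculation, with 10 mice per group and four naive mice as baseline. Blood counts were taken on a veterinary hematology analyzer.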

[12] = Toxicity in SCID Beige mouse xenografted with human SET2 cells assessed as increase in body weight at 150 mg/kg, po administered for 18 days relative to control; assay type: organism-based; details: in vivo, 432 h, time 18 day
[13] = Toxicity in SCID Beige mouse xenografted with human SET2 cells assessed as hematocrit count at 150 mg/kg, po administered for 18 days by ScilVET abc hematology analyzer method; assay type: organism-based; details: in vivo, 432 h, time 18 day
[14] = Toxicity in SCID Beige mouse xenografted with human SET2 cells assessed as platelet count at 150 mg/kg, po administered for 18 days by ScilVET abc hematology analyzer method; assay type: organism-based; details: in vivo, 432 h, time 18 day
[15] = Toxicity in SCID Beige mouse xenografted with human SET2 cells assessed as decrease in body weight at 75 mg/kg, po administered for 18 days relative to control; assay type: organism-based; parameters: scale not given: the % may be the effect or the level left; details: in vivo, 432 h, time 18 day
[16] = Cytotoxicity against human EPC cells derived from healthy volunteers assessed as inhibition of cell viability incubated for 48 hrs by CellTiterGlo assay; assay type: toxicity, cell-based
Method in brief: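 Erythroid progenitors expanded from PBMCs of PV patients or normal volunteers using a 2-step protocol. On day 12 of expansion, cells were exposed to compound for 48 h and viability was read by CellTiter-Glo. Day-12 cells were phenotyped by CD71/CD235A flow staining.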

BaF3 = assay: Cytotoxicity against mouse BaF3 cells expressing JAK2 V617F mutant xenografted in athymic BALB/c nude mouse assessed as inhibition of cell viability administered for 24 hrs by CellTiterGlo assay; assay type: toxicity, cell-based; details: in vivo, po, 150 mg/kg
[17] = Induction of apoptosis in human EPC cells derived from polycythemia vera patients assessed as activation of caspase-3/7 level incubated for 16 hrs; assay type: toxicity, cell-based; details: human, epc, time 16 hrs

Tyrosine-protein kinase JAK2 (Homo sapiens), O60674 [V617F], sequence (O60674 whole entry V617F): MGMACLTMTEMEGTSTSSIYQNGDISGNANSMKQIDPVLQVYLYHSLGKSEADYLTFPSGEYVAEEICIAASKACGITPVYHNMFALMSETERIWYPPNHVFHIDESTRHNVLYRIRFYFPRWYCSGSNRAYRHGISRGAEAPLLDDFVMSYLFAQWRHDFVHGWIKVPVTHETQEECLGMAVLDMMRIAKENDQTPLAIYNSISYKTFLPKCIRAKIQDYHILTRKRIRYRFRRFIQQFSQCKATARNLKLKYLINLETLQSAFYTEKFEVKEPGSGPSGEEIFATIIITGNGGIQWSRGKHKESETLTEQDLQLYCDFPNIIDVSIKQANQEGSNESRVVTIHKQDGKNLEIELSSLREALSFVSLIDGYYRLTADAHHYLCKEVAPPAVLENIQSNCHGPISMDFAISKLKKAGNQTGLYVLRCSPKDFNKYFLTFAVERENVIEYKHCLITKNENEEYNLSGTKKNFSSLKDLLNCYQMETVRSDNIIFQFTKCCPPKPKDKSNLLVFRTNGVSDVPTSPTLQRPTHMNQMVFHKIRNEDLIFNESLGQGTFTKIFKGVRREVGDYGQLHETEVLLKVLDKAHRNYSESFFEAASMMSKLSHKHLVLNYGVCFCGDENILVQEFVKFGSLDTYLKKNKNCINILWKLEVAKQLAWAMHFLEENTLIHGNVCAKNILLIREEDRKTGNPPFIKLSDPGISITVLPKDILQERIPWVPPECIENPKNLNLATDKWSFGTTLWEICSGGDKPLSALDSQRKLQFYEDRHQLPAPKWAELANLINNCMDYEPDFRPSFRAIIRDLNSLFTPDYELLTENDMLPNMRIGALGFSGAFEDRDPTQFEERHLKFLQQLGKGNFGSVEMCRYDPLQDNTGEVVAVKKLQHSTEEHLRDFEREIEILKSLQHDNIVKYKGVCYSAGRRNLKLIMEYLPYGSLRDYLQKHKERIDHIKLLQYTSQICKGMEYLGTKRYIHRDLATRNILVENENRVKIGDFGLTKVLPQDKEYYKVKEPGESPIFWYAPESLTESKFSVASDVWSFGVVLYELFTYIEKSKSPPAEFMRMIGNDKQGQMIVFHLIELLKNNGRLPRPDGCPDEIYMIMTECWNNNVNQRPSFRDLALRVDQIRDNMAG

## Cc1cnc(Nc2ccc(OCCN3CCCC3)cc2)nc1Nc1cccc(S(=O)(=O)NC(C)(C)C)c1
[1]
  inhibition: Active

## CC(C)(C)c1nc2c3ccc(F)cc3c3c(=O)[nH]ccc3c2[nH]1
[1]
  inhibition: Active

## C1=C/COCc2cc(ccc2OCCN2CCCC2)Nc2nccc(n2)-c2cccc(c2)COC/1 [PACRITINIB]
[2]
  Activity: 60%
[3]
  Activity: Non-Toxic
[4]
  Activity: Non-Toxic
[5]
  AUC(0-inf): 220 ng·h/mL
[6]
  IC50: 63 nM
[7]
  IC50: 63 nM
[8]
  Activity: 92%
[9]; EPC cells derived from healthy volunteers
  EC50 at 16 h: 224 nM
[9]; epc, 16 h
  Activity: Dose-Dependent Effect
[10]
  Activity: Non-Toxic
[11]
  Activity: Non-Toxic
[12]
  Activity: 0.2%
[13]
  Activity: Non-Toxic
[14]
  Activity: Non-Toxic
[15]
  Activity: 10.1%
[16]
  IC50 at 48 h: 230 nM
BaF3
  FIC50: 0.16 µM
[17]
  Activity: Dose-Dependent Effect
